Read-outs that look alike come from different tables or passages of the source. One block for each compound: values may come before it.
What was measured:
tau = details: cited from earlier work
[1] = T1/2 in mouse liver microsome assays; assay type: in vitro ADME; details: liver microsomes
In short: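 Test compound incubated with mouse liver microsomes at 37 °C. The amount of unmodified compound remaining was measured after 30 min as a single-point stability read. T1/2 (min) was calculated from these incubations. Dextromethorphan served as the positive control.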

solubility = assay type: physicochemical; details: excluded from further study
[2] = mouse liver microsome stability, compound remaining after 30 minutes; assay type: in vitro ADME; details: unmodified compound remaining after incubation with mouse liver microsomes for 30 minutes at 37 °C
[3] = mouse liver microsome assays; cited from earlier work
HeLaC3 cells = experiment: total tau; assay type: cell-based; details: 24 h, Western blot

Compound: YM-01
concentration promoting tau degradation (tau): ~ 1 μM

half-life [1]: ~20 min
Compound: CCn1c(=O)/c(=C2\Sc3ccc(Cl)cc3N2C)s/c1=C\c1ccccn1 [Compound 6]

solubility (solubility): poor solubility
Compound: CCn1c(=O)/c(=C2\Sc3c(Cl)cccc3N2C)s/c1=C\c1ccncc1 [Compound 17]

half-life [1]: ~20 min
Compound: CCn1c(=O)/c(=C2\Sc3cc(Cl)ccc3N2C)s/c1=C\c1ccncc1 [Compound 16]

Percentage at T30min [2]: below the limit of detection
Compound: CCn1c(=O)/c(=C2\Sc3ccccc3N2C)s/c1=C\c1ccccn1 [YM-08]
half-life [3]: less than three minutes

solubility (solubility): poor solubility
Compound: CCn1c(=O)/c(=C2\Sc3cccc(Cl)c3N2C)s/c1=C\c1ccncc1 [Compound 14]

half-life [1]: ~20 min
Compound: CCn1c(=O)/c(=C2\Sc3cccc(Cl)c3N2C)s/c1=C\c1ccccn1 [Compound 5]

Compound: CCn1c(=O)/c(=C2\Sc3ccc(Cl)cc3N2C)s/c1=C\c1ccncc1 [Compound 15]
cellular stress (levels of Hsp72 and Hsp90) (HeLaC3 cells): did not activate cellular stress
